This is an account of results in PMC4203308 (Biomacromolecules, 2013).

In brackets after ≈: the same amount, converted by molar mass. Several values for one entry are separate records, joined by “and”; a condition that tells them apart may be missing. Equal entries are not always repeated. Where no end group is shown, it is not given here. Where only a bound is given, the exact number is not on record here.

For one data set, the system named is S aureus (25923). The data set can be described thus: microbe, parasite or virus in culture. The class given is cell-based, Staphylococcus aureus. Particulars: for Antimicrobial activity (MIC): 25923, 20 h.
For the next data set, the system named is S. aureus (29213). The data set can be described thus: microbe, parasite or virus in culture. Particulars: for Antimicrobial activity (MIC): 29213, 20 h. The class given is cell-based, Staphylococcus aureus.
In another data set the test system is S. Epidermidis (35984). In words: microbe, parasite or virus in culture. The class given is cell-based. Particulars: for Antimicrobial activity (MIC): 35984, 20 h.
Data set [1] can be described thus: in vitro. The class given is cell-based. Particulars: human.
Data set [2] can be described thus: in vitro. The class given is in vitro ADME.
The nature of the next data set: Peptide aggregation. The class given is physicochemical.
Data set [3] has as its system human lung carcinoma A549 cells. In words: Kinetics of peptide-induced cell membrane damage, LIVE/DEAD kit. The class given is cell-based. Particulars: LIVE/DEAD dye staining, 120 minutes of incubation. Summed up:
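A549 cells (freshly trypsinized) seeded at 2 × 10⁴ cells/well in collagen-coated glass chambers, grown overnight in F12K/10% FBS at 37 °C, 5% CO₂. Cells were PBS-washed three times and stained with LIVE/DEAD for 15 min. Test compound was added at a final 10 µM, and confocal images were taken over time (ex 488 nm; em 505–530 nm live, 560 nm dead). Membrane integrity was taken as % green of total green+red pixels.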

Data set [4] has as its system Staphylococcus aureus (ATCC 25923). The data set can be described thus: Co-culture of bacteria and mammalian cells: effect on bacteria. The class given is cell-based. Particulars: A549 monolayer + S. aureus (25923), 20 µM peptide, 6 hours.
[5] abbreviates: Staphylococcus aureus, 20 h, read-out: Antimicrobial activity (MIC).

For `CC1(C)S[C@@H]2[C@H](NC(=O)Cc3ccccc3)C(=O)N2[C@H]1C(=O)O` [Penicillin G], the MIC came to 1 µg/mL (≈ 2.99 µM) in the data set with S aureus (25923) (setting [5]); 16 µg/mL (≈ 47.8 µM) in the data set on S. aureus (29213) (setting [5]); 4 µg/mL (≈ 12 µM) in the data set on S. Epidermidis (35984) (Staphylococcus epidermidis, 20 h, read-out: Antimicrobial activity (MIC)).

The IC50 is the midpoint of a concentration-inhibition curve. A higher IC50 goes with weaker potency. Take FLGALFKALSKLL [PTP-7]: the “Antimicrobial activity (MIC)” value was found to be 4 µg/mL in the data set with S aureus (25923), 8 µg/mL in the data set on S. aureus (29213) and 8 µg/mL in the data set on S. Epidermidis (35984). The IC50 at 2 h in “in vitro [1]” was 9 µM.

One may read the share remaining as the share of the starting amount still present when the sample was taken. A higher share remaining goes with less turnover. On to FLGALFRALSRLL [CL-1], for which the “Antimicrobial activity (MIC)” value is 8 µg/mL in the data set with S aureus (25923), 8 µg/mL with S. aureus (29213) and 4 µg/mL with S. Epidermidis (35984). Further, in the data set “in vitro [2]”, the “estimated half-life in human sera” value is 8 to 9 h. This compound yielded a share remaining at 5 h, 10 µM in the data set “in vitro [2]” (human, serum) of over 95%. Moreover, the “Size of peptide aggregates (Nanosizer)” value in “Peptide aggregation” (PBS pH 7.4, 37 °C, long (> 4–6 hours / overnight) incubation, Zeta nanosizer) was > 2.0 µm and 2.5 µm. For the same compound, the “Aggregate formation at acidic pH (in words)” value in the data set “Peptide aggregation” (acidic pH, even very high peptide concentrations and long incubation) is reported as “unable to form aggregates at acidic pH”. Further, the “Fraction of peptide in solution existing as aggregates” value in “Peptide aggregation” (after overnight incubation, PBS pH 7.4, DLS and congo red) is 90–95% and ~95%. Also, the “Time for aggregates to dissolve completely at pH 5.5” value in the data set “Peptide aggregation” (solution pH adjusted from physiological pH to pH=5.5 with HCl) was under 30 minutes. This compound yielded a Cell lysis reached in data set [3] of under 100%. Further, in data set [4], the “Effect on S. aureus in co-culture (in words)” value was “only S. aureus were selectively killed”.
